Assay results taken from ChEMBL document CHEMBL1955778, “Design and synthesis of novel 7-aminoquinazoline derivatives: antitumor and anticonvulsant activities” (Bioorg Med Chem Lett, 2012).

Experiments:
[1] = tested on: SN12C; test: Growth inhibition of human SN12C cells at 10 uM relative to control; format: functional; settings: read-out: GI
In short: (§1)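 Single-dose screen across the 60-cell-line human tumor panel at 10 μM. Growth inhibition is reported as a percentage, taken as 100 minus the % growth relative to untreated control.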

[2] = tested on: SK-MEL-28; test: Growth inhibition of human SK-MEL-28 cells at 10 uM relative to control; format: functional; settings: read-out: GI
In short: (§2)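 Each cell line in a 60-line human tumour panel exposed to one 10 μM concentration. Growth inhibition percentage computed as 100 minus the percentage activity relative to control.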

[3] = tested on: HCT-116; test: Growth inhibition of human HCT116 cells at 10 uM relative to control; format: functional; settings: read-out: GI; in short: as §2
[4] = tested on: NCI-H522; test: Growth inhibition of human NCI-H522 cells at 10 uM relative to control; format: functional; settings: read-out: GI; in short: as §2
[5] = tested on: Mus musculus; test: Anticonvulsant activity in mouse assessed as protection against maximal electroshock-induced seizure at 1 mmol/kg, ip administered 30 min prior to maximal electroshock-challenge measured after 60 mins relative to control; format: functional
[6] = tested on: NCI-H226; test: Growth inhibition of human NCI-H226 cells at 10 uM relative to control; format: functional; settings: read-out: GI; in short: as §2
[7] = species: Mus musculus; test: Protective index, ratio of TD50 for mouse to ED50 for pentylenetetrazol-induced seizure in mouse; format: functional
In short: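 Mice. Index is TD50/ED50. TD50 is the dose causing minimal neurological toxicity in 50% of mice in the Chimney test. ED50 is the dose protecting 50% of mice against pentylenetetrazole-induced seizures. Both are estimated from testing at several doses.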

[8] = tested on: Mus musculus; test: Anticonvulsant activity in mouse assessed as protection against picrotoxin-induced seizure at 1 mmol/kg, ip administered 30 min prior to picrotoxin-challenge measured after 60 mins relative to control; format: functional
[9] = tested on: OVCAR-8; test: Growth inhibition of human OVCAR8 cells at 10 uM relative to control; format: functional; settings: read-out: GI; in short: as §2
[10] = tested on: UO-31; test: Growth inhibition of human UO31 cells at 10 uM relative to control; format: functional; settings: read-out: GI; in short: as §1
[11] = tested on: K562; test: Growth inhibition of human K562 cells at 10 uM relative to control; format: functional; settings: read-out: GI; in short: as §2
[12] = tested on: MCF7; test: Growth inhibition of human MCF7 cells at 10 uM relative to control; format: functional; settings: read-out: GI; in short: as §2
[13] = Growth inhibition of human 786-O cells at 10 uM relative to control; format: functional; settings: 786-0, read-out: GI; in short: as §2
[14] = tested on: CAKI-1; test: Growth inhibition of human CAKI-1 cells at 10 uM relative to control; format: functional; settings: read-out: GI; in short: as §2
[15] = tested on: SNB-75; test: Growth inhibition of human SNB75 cells at 10 uM relative to control; format: functional; settings: read-out: GI; in short: as §1
[16] = tested on: CCRF-CEM; test: Growth inhibition of human CCRF-CEM cells at 10 uM relative to control; format: functional; settings: read-out: GI; in short: as §2
[17] = tested on: RPMI-8226; test: Growth inhibition of human RPMI8226 cells at 10 uM relative to control; format: functional; settings: read-out: GI; in short: as §2
[18] = tested on: MDA-MB-468; test: Growth inhibition of human MDA-MB-468 cells at 10 uM relative to control; format: functional; settings: read-out: GI; in short: as §2
[19] = tested on: Mus musculus; test: Anticonvulsant activity in mouse assessed as protection against strychnine-induced seizure at 1 mmol/kg, ip administered 30 min prior to strychnine-challenge measured after 60 mins relative to control; format: functional
[20] = tested on: PC-3; test: Growth inhibition of human PC3 cells at 10 uM relative to control; format: functional; settings: read-out: GI; in short: as §2
[21] = Toxicity in ip dose mouse assessed as mortality; format: organism-based; settings: in vivo
In short: (§3)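 In mice, LD50 is the dose causing 50% mortality. ED50 is the dose protecting 50% of mice against pentylenetetrazole-induced seizures. Therapeutic index = LD50/ED50.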

[22] = Therapeutic index, ratio of LD50 for mouse to ED50 for pentylenetetrazol-induced seizure in mouse; format: organism-based; settings: in vivo, read-out: Ratio LD50/ED50; in short: as §3
[23] = Neurotoxicity in ip dosed mouse assessed as impaired motor coordination administered 30 mins prior to test by chimney test; format: toxicity, organism-based; settings: in vivo
In short: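 Mice, Chimney test. TD50 is the dose that produces minimal neurological toxicity (impaired motor coordination) in 50% of animals, estimated from testing at several doses.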

[24] = tested on: T47D; test: Growth inhibition of human T47D cells at 10 uM relative to control; format: functional; settings: read-out: GI; in short: as §1
[25] = tested on: MOLT-4; test: Growth inhibition of human MOLT4 cells at 10 uM relative to control; format: functional; settings: read-out: GI; in short: as §2
[26] = tested on: SF-268; test: Growth inhibition of human SF268 cells at 10 uM relative to control; format: functional; settings: read-out: GI; in short: as §2
[27] = tested on: A549; test: Growth inhibition of human A549 cells at 10 uM relative to control; format: functional; settings: read-out: GI; in short: as §2
[28] = tested on: SNB-19; test: Growth inhibition of human SNB19 cells at 10 uM relative to control; format: functional; settings: read-out: GI; in short: as §1
[29] = tested on: NCI-H23; test: Growth inhibition of human NCI-H23 cells at 10 uM relative to control; format: functional; settings: read-out: GI; in short: as §2
[30] = tested on: KM12; test: Growth inhibition of human KM12 cells at 10 uM relative to control; format: functional; settings: read-out: GI; in short: as §2
[31] = tested on: EKVX; test: Growth inhibition of human EKVX cells at 10 uM relative to control; format: functional; settings: read-out: GI; in short: as §2
[32] = tested on: OVCAR-4; test: Growth inhibition of human OVCAR4 cells at 10 uM relative to control; format: functional; settings: read-out: GI; in short: as §2
[33] = tested on: MDA-MB-435; test: Growth inhibition of human MDA-MB-435 cells at 10 uM relative to control; format: functional; settings: read-out: GI; in short: as §2
[34] = tested on: U-251; test: Growth inhibition of human U251 cells at 10 uM relative to control; format: functional; settings: read-out: GI; in short: as §1
[35] = tested on: Mus musculus; test: Anticonvulsant activity in mouse assessed as protection against pentylenetetrazol-induced seizure at 1 mmol/kg, ip administered 30 min prior to pentylenetetrazol-challenge measured after 60 mins relative to control; format: functional
[36] = tested on: SR; test: Growth inhibition of human SR cells at 10 uM relative to control; format: functional; settings: read-out: GI; in short: as §1
[37] = Growth inhibition of human Hs 578T cells at 10 uM relative to control; format: functional; settings: read-out: GI; in short: as §2
[38] = tested on: MDA-MB-231; test: Growth inhibition of human MDA-MB-231 cells at 10 uM relative to control; format: functional; settings: read-out: GI; in short: as §2
[39] = tested on: HCT-15; test: Growth inhibition of human HCT15 cells at 10 uM relative to control; format: functional; settings: read-out: GI; in short: as §2
[40] = tested on: Mus musculus; test: Anticonvulsant activity in ip dosed mouse assessed as protection against pentylenetetrazol-induced seizure administered 30 min prior to pentylenetetrazol-challenge measured after 60 mins; format: functional
In short: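 Mice received several doses for quantification. ED50 taken as the dose protecting 50% of mice against pentylenetetrazol-induced seizures.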

[41] = tested on: HL-60(TB); test: Growth inhibition of human HL-60(TB) cells at 10 uM relative to control; format: functional; settings: read-out: GI
In short: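 Single-dose screen at 10 μM across the 60-cell-line tumour panel. Percent growth inhibition = 100 minus percent growth activity relative to untreated control.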

[42] = tested on: SK-MEL-5; test: Growth inhibition of human SK-MEL-5 cells at 10 uM relative to control; format: functional; settings: read-out: GI; in short: as §2
[43] = tested on: SF-539; test: Growth inhibition of human SF539 cells at 10 uM relative to control; format: functional; settings: read-out: GI; in short: as §2
[44] = tested on: ACHN; test: Growth inhibition of human ACHN cells at 10 uM relative to control; format: functional; settings: read-out: GI; in short: as §2
[45] = tested on: SK-OV-3; test: Growth inhibition of human SKOV3 cells at 10 uM relative to control; format: functional; settings: read-out: GI; in short: as §2
[46] = tested on: RXF 393; test: Growth inhibition of human RXF393 cells at 10 uM relative to control; format: functional; settings: read-out: GI; in short: as §2
[47] = tested on: OVCAR-3; test: Growth inhibition of human OVCAR3 cells at 10 uM relative to control; format: functional; settings: read-out: GI; in short: as §2
[48] = tested on: UACC-62; test: Growth inhibition of human UACC62 cells at 10 uM relative to control; format: functional; settings: read-out: GI; in short: as §1

## Cc1ccccc1-n1c(C)nc2cc(N3C(=O)CSC3c3ccccc3)ccc2c1=O (centres undefined)
[1]
  inhibition of growth at 10 µM: 3%
[2]
  inhibition of growth at 10 µM: 5%
[3]
  inhibition of growth at 10 µM: 16%
[4]
  inhibition of growth at 10 µM: 18%
[5]
  Activity: 100%
[6]
  inhibition of growth at 10 µM: 14.3%
[7]
  Ratio TD50/ED50: 1.06
[8]
  Activity: 50%
[9]
  inhibition of growth at 10 µM: 5%
[10]
  inhibition of growth at 10 µM: 22%
[11]
  inhibition of growth at 10 µM: 37.6%
[12]
  inhibition of growth at 10 µM: 21.8%
[13]
  inhibition of growth at 10 µM: 3%
[14]
  inhibition of growth at 10 µM: 15.6%
[15]
  inhibition of growth at 10 µM: 19.5%
[16]
  inhibition of growth at 10 µM: 31.1%
[17]
  inhibition of growth at 10 µM: 21.4%
[18]
  inhibition of growth at 10 µM: 25.8%
[19]
  Activity: 0%
[20]
  inhibition of growth at 10 µM: 26.9%
[21]
  LD50: 1500 µmol/kg
[22]
  selectivity ratio: 2.13
[23]
  TD50 at 0.5 h: 750 µmol/kg
[24]
  inhibition of growth at 10 µM: 25.8%
[25]
  inhibition of growth at 10 µM: 46.3%
[26]
  inhibition of growth at 10 µM: 14.2%
[27]
  inhibition of growth at 10 µM: 8.1%
[28]
  inhibition of growth at 10 µM: 9.7%
[29]
  inhibition of growth at 10 µM: 4.4%
[30]
  inhibition of growth at 10 µM: 15.5%
[31]
  inhibition of growth at 10 µM: 12.8%
[32]
  inhibition of growth at 10 µM: 3%
[33]
  inhibition of growth at 10 µM: 9.7%
[34]
  inhibition of growth at 10 µM: 13%
[35]
  Activity: 100%
[36]
  inhibition of growth at 10 µM: 35.3%
[37]
  inhibition of growth at 10 µM: 6%
[38]
  inhibition of growth at 10 µM: 17.3%
[39]
  inhibition of growth at 10 µM: 13.3%
[40]
  ED50: 700 µmol/kg
[41]
  inhibition of growth at 10 µM: 32.7%

## Cc1ccccc1-n1c(C)nc2cc(N3C(=O)CSC3c3ccc(Cl)cc3)ccc2c1=O (centres undefined)
[1]
  inhibition of growth at 10 µM: 5%
[42]
  inhibition of growth at 10 µM: 4%
[5]
  Activity: 100%
[7]
  Ratio TD50/ED50: 1.5
[43]
  inhibition of growth at 10 µM: 5%
[8]
  Activity: 75%
[10]
  inhibition of growth at 10 µM: 15%
[11]
  inhibition of growth at 10 µM: 8.4%
[12]
  inhibition of growth at 10 µM: 5.2%
[14]
  inhibition of growth at 10 µM: 3%
[15]
  inhibition of growth at 10 µM: 7.6%
[16]
  inhibition of growth at 10 µM: 11.3%
[17]
  inhibition of growth at 10 µM: 9.2%
[19]
  Activity: 0%
[20]
  inhibition of growth at 10 µM: 8%
[21]
  LD50: 1040 µmol/kg
[22]
  selectivity ratio: 2.53
[23]
  TD50 at 0.5 h: 600 µmol/kg
[24]
  inhibition of growth at 10 µM: 4%
[44]
  inhibition of growth at 10 µM: 3.5%
[45]
  inhibition of growth at 10 µM: 29.2%
[25]
  inhibition of growth at 10 µM: 39.1%
[27]
  inhibition of growth at 10 µM: 12%
[31]
  inhibition of growth at 10 µM: 4%
[32]
  inhibition of growth at 10 µM: 5%
[33]
  inhibition of growth at 10 µM: 7.7%
[35]
  Activity: 100%
[46]
  inhibition of growth at 10 µM: 3%
[47]
  inhibition of growth at 10 µM: 5.2%
[38]
  inhibition of growth at 10 µM: 23.7%
[48]
  inhibition of growth at 10 µM: 18%
[40]
  ED50: 410 µmol/kg
[41]
  inhibition of growth at 10 µM: 6%
